Holding throughout (assay type): functional
Assay [1] concerns Candida albicans. The assay is described as follows: Growth inhibition of Candida albicans ATCC 10231 at 62.5 ug/ml incubated for 48 hrs under dark condition by broth microdilution assay relative to amphotericin B. The settings on record: ATCC 10231, 48 h, read-out: GI. The gist of the method: (§1)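 Yeast broth microdilution (CLSI M27-A3), RPMI-1640, inoculum 1-5 x 10^3 CFU/mL, DMSO ≤1%, 48 h at 30 °C in a moist, dark chamber. […]. Triplicate; amphotericin B as positive control.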

In assay [2] the test system is Candida albicans. The assay is described as follows: Growth inhibition of Candida albicans ATCC 10231 at 250 ug/ml incubated for 48 hrs under dark condition by broth microdilution assay relative to amphotericin B. The settings on record: ATCC 10231, 48 h, read-out: GI. The gist of the method: as §1
For orientation: In broth dilution the organism is exposed to a series of concentrations in liquid medium.

The subject of assay [3] is Candida albicans. The assay is described as follows: Growth inhibition of Candida albicans ATCC 10231 at 31.25 ug/ml incubated for 48 hrs under dark condition by broth microdilution assay relative to amphotericin B. The settings on record: ATCC 10231, 48 h, read-out: GI. An outline of the steps:
as §1

The subject of assay [4] is Candida albicans. Kind of assay: Growth inhibition of Candida albicans ATCC 10231 at 15.62 ug/ml incubated for 48 hrs under dark condition by broth microdilution assay relative to amphotericin B. The settings on record: ATCC 10231, 48 h, read-out: GI. The gist of the method: as §1
Assay [5] concerns Candida albicans. Kind of assay: Growth inhibition of Candida albicans ATCC 10231 at 7.81 ug/ml incubated for 48 hrs under dark condition by broth microdilution assay relative to amphotericin B. The settings on record: ATCC 10231, 48 h, read-out: GI. The gist of the method:
as §1

Assay [6] has as its system Candida albicans. The assay is described as follows: Growth inhibition of Candida albicans ATCC 10231 at 3.9 ug/ml incubated for 48 hrs under dark condition by broth microdilution assay relative to amphotericin B. The settings on record: ATCC 10231, 48 h, read-out: GI. An outline of the steps:
as §1

For assay [7], the system named is Candida albicans. Kind of assay: Growth inhibition of Candida albicans ATCC 10231 at 125 ug/ml incubated for 48 hrs under dark condition by broth microdilution assay relative to amphotericin B. The settings on record: ATCC 10231, 48 h, read-out: GI. An outline of the steps:
as §1

Assay [8] can be described thus: Antifungal activity against Cryptococcus neoformans ATCC 32264 incubated for 48 hrs under dark condition by broth microdilution assay. An outline of the steps:
(§2)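 Broth microdilution per CLSI M27-A3 in RPMI-1640. Inocula adjusted to 1-5 x 10^3 CFU/mL. Stocks in DMSO (≤1%), final 3.9-250.0 µg/mL. Incubated 48 h at 30 °C in a moist, dark chamber, read at OD 405. % inhibition computed from growth and sterility control wells, run in triplicate. MIC80/MIC50 taken from four-parameter logistic concentration-response curves; amphotericin B as positive control.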

Assay [9] relates to Candida albicans. The assay is described as follows: Antifungal activity against Candida albicans ATCC 10231 incubated for 48 hrs under dark condition by broth microdilution assay. The settings on record: ATCC 10231, 48 h. The gist of the method: as §2
Assay [10] in a line: Antioxidant activity assessed as fluorescent light-induced superoxide anion scavenging activity at 160 uM incubated for 10 mins by nitroblue tetrazolium dye based assay. The gist of the method:
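Superoxide generated photochemically in 50 mM phosphate buffer pH 7.8 with 13 mM L-methionine, 75 µM nitroblue tetrazolium, 100 µM EDTA and 2 µM riboflavin. Compound at 160 µM. 10 min at 25 °C under fluorescent light; dark controls. Read at 575 nm. Resveratrol as positive control; three independent experiments in triplicate.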

The nature of assay [11]: Antioxidant activity assessed as DPPH radical scavenging activity incubated for 30 mins under dark condition. An outline of the steps:
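DPPH (100 µM) in ethanolic medium, stirred 30 min in the dark, absorbance at 517 nm. Compound varied from 0 to 160 µg/mL to find the concentration scavenging 50% of radicals. Three independent experiments, each in triplicate.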

Assay [12] in a line: Antioxidant activity assessed as fluorescent light-induced superoxide anion scavenging activity incubated for 10 mins by nitroblue tetrazolium dye based assay. The gist of the method: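 Riboflavin/light superoxide system: 50 mM phosphate pH 7.8, 13 mM L-methionine, 75 µM NBT, 100 µM EDTA, 2 µM riboflavin, compound 0-200 µg/mL. Fluorescent light for 10 min at 25 °C, dark controls, scavenging measured at 575 nm. Resveratrol as reference.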

A short description of assay [13]: Antioxidant activity assessed as DPPH radical scavenging activity at 160 uM incubated for 30 mins under dark condition. The gist of the method: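 Compound at 160 µM incubated with 100 µM DPPH in ethanolic medium, stirred in the dark for 30 min, read at 517 nm. Resveratrol as positive control. Three independent experiments, each in triplicate.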
In general terms: DPPH is a stable violet radical that fades when it is reduced.

From ChEMBL document CHEMBL3875213, “Quinolines: Microwave-assisted synthesis and their antifungal, anticancer and radical scavenger properties” (Bioorg Med Chem, 2017) come the findings set out here.

In general, MIC50 refers to the lowest concentration that inhibits either 50% of growth or 50% of the strains tested, depending on the study. A lower MIC50 goes with greater potency. In general, MIC80 refers to the lowest concentration that inhibits either 80% of growth or 80% of the strains tested, depending on the study.

Molecules are shown by their SMILES. Converted amounts (≈) assume the structure as drawn. The source made the active and inactive calls. No cut-off for these calls is given here. A value given as a limit tells only on which side of the number the result lay.

Turning to `FC(F)(F)c1cc2nc(-c3ccccc3)cc(-c3ccccc3)c2cc1Cl`, in assay [1], the inhibition of growth at 62.5 µg/mL stood at 15.7%. Moreover, in assay [2], the inhibition of growth at 250 µg/mL is 54.1%. Besides, the inhibition of growth at 31.25 µg/mL in [3] was determined as 9.41%. Moreover, in assay [4], the inhibition of growth at 15.62 µg/mL worked out at 5.36%. Moreover, the inhibition of growth at 7.81 µg/mL in [5] turned out to be 3.5%. Moreover, the inhibition of growth at 3.9 µg/mL in assay [6] amounted to 0%. Also, the inhibition of growth at 125 µg/mL in [7] came out at 25.7%. Further, in assay [8], the MIC50 worked out at 250 µg/mL (≈ 651 µM) and the MIC80 is over 250 µg/mL. In [9], the MIC50 worked out at 250 µg/mL (≈ 651 µM) and the MIC80 was over 250 µg/mL.
In the case of `CC(C)(C)c1ccc2nc(-c3ccccc3)cc(-c3ccccc3)c2c1`, the inhibition of growth at 62.5 µg/mL in [1] stood at 0%. In [2], the inhibition of growth at 250 µg/mL was 7.81%. For the same compound, the inhibition of growth at 31.25 µg/mL in [3] was found to be 0%. Besides, in assay [4], the inhibition of growth at 15.62 µg/mL amounted to 0%. Besides, the inhibition of growth at 7.81 µg/mL in assay [5] came out at 0%. In addition, the inhibition of growth at 3.9 µg/mL in assay [6] amounted to 0%. For the same compound, in assay [7], the inhibition of growth at 125 µg/mL was 1.84%. Also, in assay [10], the Activity was 50%. The MIC50 in assay [8] is 3.9 µg/mL (≈ 11.6 µM); in assay [9] it was over 250 µg/mL. Further, the MIC80 in [8] is 15.6 µg/mL (≈ 46.2 µM); in [9] it was over 250 µg/mL. In addition, the SC50 in assay [11] and in assay [12] was over 250 µM each time.
Turning to `CSc1ccc2nc(-c3ccccc3)cc(-c3ccccc3)c2c1`, in assay [1], the inhibition of growth at 62.5 µg/mL stood at 21.7%. Moreover, the inhibition of growth at 250 µg/mL in assay [2] amounted to 66.3%. For the same compound, the inhibition of growth at 31.25 µg/mL in [3] came to 16%. Besides, in assay [4], the inhibition of growth at 15.62 µg/mL is 11.2%. Moreover, in assay [5], the inhibition of growth at 7.81 µg/mL worked out at 11.2%. For the same compound, the inhibition of growth at 3.9 µg/mL in assay [6] was found to be 4.72%. In addition, the inhibition of growth at 125 µg/mL in [7] was determined as 39.2%. For the same compound, in [10], the result was Active. Besides, the MIC50 in [8] is 15.6 µg/mL (≈ 47.6 µM); in [9], 250 µg/mL (≈ 763 µM). Further, the MIC80 in assay [8] is 31.2 µg/mL (≈ 95.3 µM); in assay [9], over 250 µg/mL.
`Clc1ccc2nc(-c3ccccc3)cc(-c3ccccc3)c2c1`: the inhibition of growth at 62.5 µg/mL in assay [1] came out at 33.1%. Also, in assay [2], the inhibition of growth at 250 µg/mL was determined as 89.8%. The inhibition of growth at 31.25 µg/mL in assay [3] came to 20%. Also, the inhibition of growth at 15.62 µg/mL in assay [4] is 14%. Further, the inhibition of growth at 7.81 µg/mL in [5] stood at 8.07%. The inhibition of growth at 3.9 µg/mL in assay [6] came out at 0%. Further, in assay [7], the inhibition of growth at 125 µg/mL was 53.9%. For the same compound, in assay [10], the Activity is under 10%. In [8], the MIC50 worked out at 15.6 µg/mL (≈ 49.4 µM) and the MIC80 is over 250 µg/mL. For the same compound, in assay [9], the MIC50 is over 250 µg/mL and the MIC80 is over 250 µg/mL.
Consider `Oc1ccc2c(-c3ccccc3)cc(-c3ccccc3)nc2c1`, for which, in assay [1], the inhibition of growth at 62.5 µg/mL is 21.2%. The inhibition of growth at 250 µg/mL in [2] was found to be 53.9%. For the same compound, the inhibition of growth at 31.25 µg/mL in assay [3] was found to be 12.8%. In addition, in [4], the inhibition of growth at 15.62 µg/mL was found to be 80.4%. Further, the inhibition of growth at 7.81 µg/mL in assay [5] stood at 0%. Also, the inhibition of growth at 3.9 µg/mL in assay [6] was 0%. Further, in [7], the inhibition of growth at 125 µg/mL is 29.9%. For the same compound, in assay [13], the Activity lay within 70 to 85%. Further, the MIC50 was 15.6 µg/mL (≈ 52.5 µM) in assay [8] and over 250 µg/mL in assay [9]. The MIC80 in assay [8] and in assay [9] was over 250 µg/mL in each case.
As to `O=[N+]([O-])c1ccc(-c2cc(-c3ccccc3)c3cc(Br)ccc3n2)cc1`, the inhibition of growth at 62.5 µg/mL in assay [1] turned out to be 4.28%. For the same compound, the inhibition of growth at 250 µg/mL in [2] came to 18.2%. In addition, in assay [3], the inhibition of growth at 31.25 µg/mL stood at 4.01%. The inhibition of growth at 15.62 µg/mL in assay [4] was 2.64%. Also, the inhibition of growth at 7.81 µg/mL in [5] worked out at 1.55%. For the same compound, the inhibition of growth at 3.9 µg/mL in assay [6] was found to be 0%. Also, in assay [7], the inhibition of growth at 125 µg/mL was 5.11%. Also, the result in [10] was Active. The Activity in assay [13] is 40%. In assay [8], the MIC50 is over 250 µg/mL and the MIC80 is over 250 µg/mL. In [9], this compound came in with an MIC50 of over 250 µg/mL and an MIC80 of over 250 µg/mL.
Take `O=C(O)c1ccc2nc(-c3ccccc3)cc(-c3ccccc3)c2c1`: the inhibition of growth at 62.5 µg/mL in [1] turned out to be 22.6%. Further, in assay [2], the inhibition of growth at 250 µg/mL came to 57.5%. Besides, in assay [3], the inhibition of growth at 31.25 µg/mL was determined as 11.9%. For the same compound, in assay [4], the inhibition of growth at 15.62 µg/mL was found to be 7.19%. Besides, the inhibition of growth at 7.81 µg/mL in assay [5] amounted to 5.63%. Also, the inhibition of growth at 3.9 µg/mL in assay [6] stood at 0%. The inhibition of growth at 125 µg/mL in assay [7] was found to be 34.6%. Also, the outcome in [10] was Active. For the same compound, the MIC50 in assay [8] and in assay [9] was 250 µg/mL (≈ 768 µM) in each case. Moreover, the MIC80 in assay [8] and in [9] was over 250 µg/mL each time.
